Assay results: ChEMBL document CHEMBL4477203 (J Med Chem, 2016)
Numbered stars: 1 amine (or outer) side, 2 acyl side, 3 side chain; on linkers, the order of the positions; unused ones are H or OH. Bridge positions count the residues as written; N and C are the ends. Peptide text beside a SMILES is read from it. I, II: the chains in the order shown. Suberoyl = O=C(CCCCCCC(=O)[*:2])[*:1]

Experiments:
[1] = target: T1, Neuropeptide Y receptor type 4 (Homo sapiens, UniProt P50391); test: Agonist activity at human NPY Y4 receptor expressed in CHO cells co-expressing Gqi5-mtAEQ assessed as induction of calcium mobilization by aequorin luminescence assay; type: functional, cell-based
Method in brief: (§1)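 Luminescence was integrated as area under the curve and normalized to the response to 1 µM PP. Data are means ± SEM of at least 3 independent experiments, each run in triplicate.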

[2] = target: T1, Neuropeptide Y receptor type 4; test: Intrinsic activity at human NPY Y4 receptor expressed in CHO cells co-expressing Gqi5-mtAEQ assessed as induction of calcium mobilization by aequorin luminescence assay relative to pancreatic polypeptide; type: functional, cell-based; method in brief: as §1
[3] = target: T1, Neuropeptide Y receptor type 4; test: Agonist activity at human NPY Y4 receptor expressed in HEK293 cells co-expressing CRE-Luc gene assessed as inhibition of forskolin stimulated luciferase activity after 4.5 hrs by luminescence assay; type: functional, cell-based
Method in brief: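 HEK293 cells stably co-transfected with a CRE-controlled firefly luciferase reporter and hY4R, tested in phenol-red-free DMEM, pH 7.4. The maximal inhibition by PP was set to 0% activity (α = 1.0). Data are means ± SEM of at least 3 experiments in triplicate.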

[4] = target: T1, Neuropeptide Y receptor type 4; test: Intrinsic activity at human NPY Y4 receptor expressed in HEK293 cells co-expressing CRE-Luc gene assessed as inhibition of forskolin stimulated luciferase activity after 4.5 hrs by luminescence assay relative to pancreatic polypeptide; type: functional, cell-based
Method in brief: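 HEK293 cells stably co-transfected with a CRE-controlled firefly luciferase reporter and hY4R, tested in phenol-red-free DMEM, pH 7.4. […] The maximal inhibition by PP was set to 0% activity (α = 1.0). Data are means ± SEM of at least 3 experiments in triplicate.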

[5] = target: T2, Neuropeptide Y receptor type 1 (Homo sapiens, UniProt P25929); test: Displacement of [3H]UR-MK136 from human NPY Y1 receptor expressed in human MCF7 cells by liquid scintillation counting; type: cell-based
T2 sequence (P25929 whole entry): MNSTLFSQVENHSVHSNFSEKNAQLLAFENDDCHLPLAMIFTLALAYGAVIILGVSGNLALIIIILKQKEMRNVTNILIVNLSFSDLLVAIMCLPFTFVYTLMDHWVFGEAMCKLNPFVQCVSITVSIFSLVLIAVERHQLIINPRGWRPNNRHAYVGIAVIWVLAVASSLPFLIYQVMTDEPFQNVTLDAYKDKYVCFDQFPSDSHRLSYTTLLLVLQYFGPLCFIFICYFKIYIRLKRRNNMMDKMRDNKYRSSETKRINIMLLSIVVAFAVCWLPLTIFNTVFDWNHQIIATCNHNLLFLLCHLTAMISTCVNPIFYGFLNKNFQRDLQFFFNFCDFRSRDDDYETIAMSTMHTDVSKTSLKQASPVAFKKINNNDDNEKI

[6] = target: T3, Neuropeptide Y receptor type 2 (Homo sapiens, UniProt P49146); test: Displacement of [3H]propionyl-pNPY from human NPY Y2 receptor expressed in CHO cells co-expressing Gqi5-mtAEQ after 90 mins by liquid scintillation counting; type: cell-based
T3 sequence (P49146 whole entry): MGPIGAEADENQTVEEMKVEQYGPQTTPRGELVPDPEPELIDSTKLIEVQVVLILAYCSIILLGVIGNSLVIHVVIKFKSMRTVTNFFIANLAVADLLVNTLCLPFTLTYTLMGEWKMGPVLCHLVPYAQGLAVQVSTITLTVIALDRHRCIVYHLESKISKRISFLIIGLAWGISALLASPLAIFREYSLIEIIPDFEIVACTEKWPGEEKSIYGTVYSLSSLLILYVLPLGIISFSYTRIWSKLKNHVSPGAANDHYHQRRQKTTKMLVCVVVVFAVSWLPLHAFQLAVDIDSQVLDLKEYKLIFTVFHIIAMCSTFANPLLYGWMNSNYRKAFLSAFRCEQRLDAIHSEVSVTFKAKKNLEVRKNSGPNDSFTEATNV
Method in brief: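 Adherent CHO-hY2R-Gqi5-mtAEQ cells in buffer I with 1% BSA and 0.1 mg/mL bacitracin at 22 °C. […] Incubation was 90 min, followed by two ice-cold washes, lysis and scintillation counting.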

[7] = target: T1, Neuropeptide Y receptor type 4; test: Displacement of [3H](2R,7R)-10 from human NPY Y4 receptor expressed in CHO cells co-expressing Gqi5-mtAEQ after 90 mins in presence of sodium-free HEPES buffer by liquid scintillation counting; type: cell-based
[8] = target: T4, Neuropeptide Y receptor type 5 (Homo sapiens, UniProt Q15761); test: Displacement of [3H]propionyl-pNPY from human NPY Y5 receptor expressed in human HEC1b cells after 120 mins by liquid scintillation counting; type: cell-based
T4 sequence (Q15761 whole entry): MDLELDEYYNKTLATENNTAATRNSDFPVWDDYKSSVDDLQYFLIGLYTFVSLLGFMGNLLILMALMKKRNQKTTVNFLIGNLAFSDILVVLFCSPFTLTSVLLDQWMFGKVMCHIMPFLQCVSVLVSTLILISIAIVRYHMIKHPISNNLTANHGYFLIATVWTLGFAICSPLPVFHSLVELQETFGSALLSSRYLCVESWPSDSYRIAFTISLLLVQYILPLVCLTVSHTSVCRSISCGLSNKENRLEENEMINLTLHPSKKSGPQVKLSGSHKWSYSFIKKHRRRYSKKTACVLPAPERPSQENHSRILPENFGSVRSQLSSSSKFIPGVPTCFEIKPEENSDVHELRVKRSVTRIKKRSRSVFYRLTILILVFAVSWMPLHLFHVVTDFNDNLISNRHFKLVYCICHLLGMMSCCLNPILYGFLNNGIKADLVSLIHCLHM
Method in brief: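 Adherent HEC-1B-hY5 cells in buffer II with 1% BSA and 0.1 mg/mL bacitracin at 22 °C. […] Incubation was 120 min, followed by ice-cold washes, lysis and scintillation counting.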

[9] = target: T1, Neuropeptide Y receptor type 4; test: Displacement of [3H]18 from human NPY Y4 receptor expressed in CHO cells co-expressing Gqi5-mtAEQ after 90 mins by liquid scintillation counting; type: cell-based; conditions: cho

T1 sequence (P50391 whole entry): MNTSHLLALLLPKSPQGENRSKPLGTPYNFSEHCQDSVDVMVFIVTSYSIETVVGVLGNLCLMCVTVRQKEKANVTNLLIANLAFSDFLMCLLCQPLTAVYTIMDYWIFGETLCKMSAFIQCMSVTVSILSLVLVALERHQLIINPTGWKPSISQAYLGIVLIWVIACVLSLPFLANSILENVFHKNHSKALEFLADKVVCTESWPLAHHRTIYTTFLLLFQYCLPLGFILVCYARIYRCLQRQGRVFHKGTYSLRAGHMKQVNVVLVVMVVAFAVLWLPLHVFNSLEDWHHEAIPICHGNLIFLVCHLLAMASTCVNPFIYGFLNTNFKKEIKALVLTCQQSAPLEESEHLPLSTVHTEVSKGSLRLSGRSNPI

In the case of `CC(C)C[C@H](NC(=O)[C@H](CCCNC(=N)N)NC(=O)[C@H](Cc1ccc(O)cc1)NC(=O)CCCCCCC(=O)N[C@@H](Cc1ccc(O)cc1)C(=O)N[C@@H](CCCNC(=N)N)C(=O)N[C@@H](CC(C)C)C(=O)N[C@@H](CCCNC(=N)N)C(=O)N[C@@H](Cc1ccc(O)cc1)C(N)=O)C(=O)N[C@@H](C)C(=O)N[C@@H](Cc1ccc(O)cc1)C(N)=O` (I: YRLAY-NH2 / II: YRLRY-NH2; linker I:N-II:N via Suberoyl), the EC50 [1] is reported as 310 nM, the Intrinsic activity [2] is reported as 0.85 and the EC50 [3] is reported as 150 nM. It also gave an Intrinsic activity [4] of 0.99, a Ki [5] of 1600 nM and a Ki [6] of over 3000 nM. The Ki [7] was 11 nM and the Ki [8] was 460 nM.

`CC[C@H](C)[C@H](N)C(=O)N[C@H]1CCC(=O)NC[C@@H](C(=O)N[C@@H](Cc2ccc(O)cc2)C(=O)N[C@@H](CCCN=C(N)N)C(=O)N[C@@H](CC(C)C)C(=O)N[C@@H](CCCN=C(N)N)C(=O)N[C@@H](Cc2ccc(O)cc2)C(N)=O)NC(=O)[C@@H]2CCCN2C(=O)[C@H](NC(=O)[C@@H](N)[C@@H](C)CC)CCC(=O)NC[C@H](C(=O)N[C@@H](Cc2ccc(O)cc2)C(=O)N[C@@H](CCCN=C(N)N)C(=O)N[C@@H](CC(C)C)C(=O)N[C@@H](CCCN=C(N)N)C(=O)N[C@@H](Cc2ccc(O)cc2)C(N)=O)NC(=O)[C@@H]2CCCN2C1=O` gave an Intrinsic activity [2] of 0.62 and an Intrinsic activity [4] of 1.01.

For `CC(C)C[C@H](NC(=O)[C@H](CCCNC(=N)N)NC(=O)[C@H](Cc1ccc(O)cc1)NC(=O)CCCCCCC(=O)N[C@@H](Cc1ccc(O)cc1)C(=O)N[C@@H](CCCNC(=N)N)C(=O)N[C@@H](CC(C)C)C(=O)N[C@@H](C)C(=O)N[C@@H](Cc1ccc(O)cc1)C(N)=O)C(=O)N[C@@H](C)C(=O)N[C@@H](Cc1ccc(O)cc1)C(N)=O` (I: YRLAY-NH2 / II: YRLAY-NH2; linker I:N-II:N via Suberoyl), the EC50 [3] was over 3000 nM, the Ki [5] was over 10000 nM and the Ki [6] was over 10000 nM. The Ki [7] was over 3000 nM and the Ki [8] was over 10000 nM.

`CCC(=O)N[C@H](CCCC[C@@H](N)C(=O)N[C@H](Cc1ccc(O)cc1)C(=O)N[C@H](CCCNC(=N)N)C(=O)N[C@H](CC(C)C)C(=O)N[C@H](CCCNC(=N)N)C(=O)N[C@H](Cc1ccc(O)cc1)C(N)=O)C(=O)N[C@@H](Cc1ccc(O)cc1)C(=O)N[C@@H](CCCNC(=N)N)C(=O)N[C@@H](CC(C)C)C(=O)N[C@@H](CCCNC(=N)N)C(=O)N[C@@H](Cc1ccc(O)cc1)C(N)=O` showed an EC50 ([1]; cho) of 59 nM, an Intrinsic activity [2] of 0.7 and an EC50 ([3]; hek293) of 27 nM. It also gave an Intrinsic activity [4] of 0.98, a Ki ([5]; mcf7) of 290 nM and a Ki ([6]; cho) of 750 nM. For the same compound, the Ki ([7]; cho) was 2.8 nM and the Ki [8] was 400 nM.

In the case of `CC[C@H](C)[C@H](N)C(=O)N[C@H]1CCC(=O)NC[C@@H](C(=O)N[C@@H](Cc2ccc(O)cc2)C(=O)N[C@@H](CCCN=C(N)N)C(=O)N[C@@H](CC(C)C)C(=O)N[C@@H](CCCN=C(N)N)C(=O)N[C@@H](Cc2ccc(O)cc2)C(N)=O)NC(=O)[C@@H]2CCCN2C(=O)[C@@H](NC(=O)[C@@H](N)[C@@H](C)CC)CCC(=O)NC[C@@H](C(=O)N[C@@H](Cc2ccc(O)cc2)C(=O)N[C@@H](CCCN=C(N)N)C(=O)N[C@@H](CC(C)C)C(=O)N[C@@H](CCCN=C(N)N)C(=O)N[C@@H](Cc2ccc(O)cc2)C(N)=O)NC(=O)[C@@H]2CCCN2C1=O`, the EC50 ([1]; cho) is reported as 8.5 nM, the EC50 ([3]; hek293) is reported as 5.5 nM and the Ki ([7]; cho) is reported as 1.6 nM. The Ki [9] was 1.3 nM.
